ChEMBL document CHEMBL1135434, “An algorithm-directed two-component library synthesized via solid-phase methodology yielding potent and orally bioavailable p38 MAP kinase inhibitors” (J Med Chem, 2002)

Tests used:
Rattus norvegicus [1] = species on record: Rattus norvegicus; experiment: PK study was carried to determine AUC (area under curve) value in rat; format: ADME, organism-based; set-up: concentration or dose not given beside the values; details: in vivo
How it was run: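 Three rats dosed at 1 mg/kg, either orally as a methylcellulose suspension or iv as a solution in N-methylpyrrolidone. Blood sampled at intervals over 24 h and assayed for compound. Results averaged, n = 3.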

[2] = PK study was carried to determine the relative absorption ranking in rat.; format: ADME, organism-based; details: plasma, read-out: Cp max
MAP kinase p38 = MAP kinase p38 (Mus musculus, UniProt P47811+O08911+Q9WUI1+Q9Z1B7); experiment: Inhibition of murine Mitogen-activated protein kinase p38; format: protein assay
How it was run: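 Mouse p38 enzyme, 40 ng/well, run for 1 h at room temperature. ATF-2 (50 µg/mL) coated on plates as substrate. Buffer: 25 mM Hepes pH 7.7, 25 mM MgCl2, 2 mM DTT, 1 mM sodium orthovanadate, 100 µM ATP. Phospho-ATF-2 detected with a rabbit phospho-specific antibody, then a europium-labelled anti-rabbit secondary, read by DELFIA fluorescence. Mean ± SEM, n = 3.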

[3] = molecular target: T1, Tumor necrosis factor (Mus musculus) (UniProt P06804); experiment: Effective dose against LPS-stimulated Tumor necrosis factor, alpha release in mice dosed orally, 30 min prior to LPS challenge (0.1 mg/kg, ip); format: functional, organism-based
T1 sequence (whole entry): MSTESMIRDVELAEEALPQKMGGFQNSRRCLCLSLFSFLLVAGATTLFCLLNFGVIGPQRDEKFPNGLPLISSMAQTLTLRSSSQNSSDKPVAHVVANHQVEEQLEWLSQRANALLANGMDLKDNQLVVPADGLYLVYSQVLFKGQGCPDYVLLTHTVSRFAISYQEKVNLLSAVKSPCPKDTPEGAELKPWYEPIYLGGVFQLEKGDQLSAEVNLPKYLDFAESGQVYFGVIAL
How it was run: (§1)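 Balb/c mice dosed orally 30 min before ip LPS (0.1 mg/kg). Serum TNFα measured 90 min after LPS. Means, n = 3.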

[4] = molecular target: T1, Tumor necrosis factor (Mus musculus); experiment: Effective dose against LPS-stimulated Tumor necrosis factor, alpha release in mice dosed orally, 30 min prior to LPS challenge (0.1 mg/kg, ip); value ranges from 3-10; format: functional, organism-based; how it was run: as §1
Rattus norvegicus [5] = experiment: Effective dose for suppressing paw swelling in an in vivo SCW (streptococcal cell wall) induced arthritis model in Lewis rat; value ranges from 10-30; format: functional

AUC (Rattus norvegicus [1])	Cmax [2]	IC50 (MAP kinase p38)	Compound	ED50 [3]	ED50 [4]	ED50 (Rattus norvegicus [5])
529 ng·h/mL	110 ng/mL	4 nM	CN(C)C(=O)[C@]1(C)CO[C@@H](c2nc(-c3ccc(F)cc3)c(-c3ccnc(NCc4ccccn4)n3)[nH]2)OC1	8 mg/kg		
412 ng·h/mL	141 ng/mL	12 nM	CC(C)NC(=O)[C@]1(C)CO[C@@H](c2nc(-c3ccc(F)cc3)c(-c3ccnc(NCC4CC4)n3)[nH]2)OC1	0.7 mg/kg		
628 ng·h/mL	277 ng/mL	110 nM	CS(=O)(=O)O.C[C@]1(C(=O)N2CCOCC2)CO[C@H](c2nc(-c3ccc(F)cc3)c(-c3ccncc3)[nH]2)OC1			
247 ng·h/mL	60 ng/mL		C[C@]1(C(=O)N2CCOCC2)CO[C@H](c2nc(-c3ccc(F)cc3)c(-c3ccncc3)[nH]2)OC1 [listing 2 of 2 here]			
276 ng·h/mL	29 ng/mL	6 nM	CN(C)C(=O)[C@]1(C)CO[C@@H](c2nc(-c3ccc(F)cc3)c(-c3ccnc(NCC4CC4)n3)[nH]2)OC1	9 mg/kg		
288 ng·h/mL	91 ng/mL	5 nM	C[C@]1(C(=O)NC2CC2)CO[C@H](c2nc(-c3ccc(F)cc3)c(-c3ccnc(NCC4CC4)n3)[nH]2)OC1	5 mg/kg		
541 ng·h/mL	221 ng/mL	4 nM	CN1CCN(C(=O)[C@]2(C)CO[C@@H](c3nc(-c4ccc(F)cc4)c(-c4ccnc(NCC5CC5)n4)[nH]3)OC2)CC1	10 mg/kg		30 mg/kg

More lines, now with the values behind:

Compound	AUC (Rattus norvegicus [1])	Cmax [2]	IC50 (MAP kinase p38)	ED50 [3]	ED50 [4]	ED50 (Rattus norvegicus [5])
COCCCNc1nccc(-c2[nH]c([C@H]3OC[C@@](C)(C(=O)NCCOC)CO3)nc2-c2ccc(F)cc2)n1	138 ng·h/mL	89 ng/mL	127 nM	5 mg/kg		
C=CCNc1nccc(-c2[nH]c([C@H]3OC[C@@](C)(C(=O)NCCOC)CO3)nc2-c2ccc(F)cc2)n1	169 ng·h/mL	95 ng/mL	62 nM	0.2 mg/kg		
C[C@]1(C(=O)N2CCOCC2)CO[C@H](c2nc(-c3ccc(F)cc3)c(-c3ccncc3)[nH]2)OC1 [listing 1 of 2 here]					10 mg/kg	
CCCNC(=O)[C@]1(C)CO[C@@H](c2nc(-c3ccc(F)cc3)c(-c3ccnc(NCCCOC)n3)[nH]2)OC1	738 ng·h/mL	270 ng/mL	6 nM	6 mg/kg		
COCCNc1nccc(-c2[nH]c([C@H]3OC[C@@](C)(C(=O)NCC4CC4)CO3)nc2-c2ccc(F)cc2)n1	121 ng·h/mL	62 ng/mL	47 nM	3 mg/kg		
CCCNC(=O)[C@]1(C)CO[C@@H](c2nc(-c3ccc(F)cc3)c(-c3ccnc(NCc4ccco4)n3)[nH]2)OC1	257 ng·h/mL	39 ng/mL	6 nM			
